Compound activity from PubChem BioAssay.
A selection: hits, their analogues and other compounds. The true share with any hit is near 2%.
STEP block: STEP phosphatase inhibitors, primary screen, biochemical, fluorescence intensity, uHTS | AID 588621, 2011 | 360,000 tested, 0.25% active | recombinant STEP, OMFP fluorogenic substrate | inhibition, % at 20 µM | Tyrosine-protein phosphatase non-receptor type 5 (Homo sapiens), P54829;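 active means inhibition at 20 µM, scaled per plate between control wells, above about 37%, limit read from the data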
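Assay system: isolated STEP enzyme / Timing: 20 min at room temperature, dark / Doses: 20 µM, 1% DMSO / Technique: fluorescence intensity, excitation 480 nm, emission 540 nm / Reagent: fluorogenic phosphatase substrate OMFP at 25 µM final / Measure: percent inhibition scaled to no-enzyme and uninhibited-enzyme controls, plate-pattern corrected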
LMPTP block: LMPTP phosphatase inhibitors, primary screen, biochemical, fluorescence intensity, uHTS | Low molecular weight phosphotyrosine protein phosphatase (Homo sapiens), P24666 | inhibition, % at 20 µM | 360,000 tested, 0.22% active | recombinant LMPTP-A, OMFP fluorogenic substrate;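 active means compounds that cut the enzyme signal by at least half of the control window in the single-dose screen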
Target sequence (P24666 whole entry, looked up): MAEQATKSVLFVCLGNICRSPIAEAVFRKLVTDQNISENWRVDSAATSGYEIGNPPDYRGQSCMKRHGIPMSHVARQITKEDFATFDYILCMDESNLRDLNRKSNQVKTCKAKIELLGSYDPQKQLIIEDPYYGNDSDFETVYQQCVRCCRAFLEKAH
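test system = LMPTP-A | amount = 0.625 nM LMPTP-A final | reagent = fluorogenic phosphatase substrate OMFP at 400 µM final | incubation = 50 min at room temperature | benchmarks = no-enzyme low control, uninhibited high control | medium = Bis-Tris pH 6.0, DTT, detergent | signal = fluorescence intensity of OMFP turnover product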
Rpn11 block: Rpn11 (PSMD14) deubiquitinase inhibitors, primary screen, biochemical, fluorescence polarization, uHTS. human 26S proteasome, Ub4-pepOG fluorescence polarization; 20S core pre-blocked with epoxomicin. 26S proteasome non-ATPase regulatory subunit 14 (Homo sapiens), O00487. inhibition, % at 20 µM. 360,000 tested, 0.59% active;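 active means inhibition at 20 µM, scaled to each plate's controls, above about 33%, limit read from the data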
Target sequence (O00487 whole entry, looked up): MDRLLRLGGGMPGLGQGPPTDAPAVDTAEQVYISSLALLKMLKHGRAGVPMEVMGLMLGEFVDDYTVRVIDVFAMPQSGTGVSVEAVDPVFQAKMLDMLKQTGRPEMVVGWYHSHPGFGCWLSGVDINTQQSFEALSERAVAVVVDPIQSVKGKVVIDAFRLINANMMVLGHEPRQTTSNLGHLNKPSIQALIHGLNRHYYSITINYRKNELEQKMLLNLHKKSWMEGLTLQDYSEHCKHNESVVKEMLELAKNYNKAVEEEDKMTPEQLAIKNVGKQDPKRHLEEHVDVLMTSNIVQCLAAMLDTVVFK
Scp-1 inhibitor: Scp-1 phosphatase inhibitors, primary screen, biochemical, colorimetric, uHTS; Carboxy-terminal domain RNA polymerase II polypeptide A small phosphatase 1 (Homo …; Recombinant Scp1, phosphopeptide, malachite green phosphate absorbance; inhibition, % at 20 µM; 340,000 tested, 0.88% active;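 active means inhibition above about 50% at 20 µM, limit read from the data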
Target sequence (Q9GZU7 76-261 limits assumed): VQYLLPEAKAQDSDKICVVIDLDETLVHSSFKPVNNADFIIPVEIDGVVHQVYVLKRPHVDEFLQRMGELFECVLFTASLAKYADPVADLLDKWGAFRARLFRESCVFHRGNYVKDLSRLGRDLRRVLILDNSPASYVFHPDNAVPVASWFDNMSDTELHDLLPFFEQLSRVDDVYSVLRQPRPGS
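Material: truncated SCP-1 phosphatase (76-261aa) / Buffer or medium: 50 mM Tris acetate pH 5.5, 0.005% Tween-20, 10 mM MgCl2 / Compound dosing: one concentration, 20 µM, with 1.0% DMSO / Incubation: 45 min room-temperature reaction, 5 min colour, 30 min stabiliser / Detection: colorimetric free-phosphate detection, absorbance 630 nm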
DNMT1 inh: human DNMT1 methyltransferase inhibitors, primary screen, biochemical, molecular beacon, fluorescence, HinP1I cleavage, uHTS | DNA (cytosine-5)-methyltransferase 1 (Homo sapiens), P26358 | inhibition (reported as % activation of signal), % at 10 µM | 360,000 tested, 0.83% active; in the data active means inhibition above about 50%
Rpn11 confirm: Rpn11 (PSMD14) deubiquitinase inhibitors, confirmation, biochemical, fluorescence polarization, single concentration; purified human 26S proteasome, Ub4-pepOG fluorescence polarization; proteasome pretreated with epoxomicin; inhibition, % at 20 µM; shares compounds with Rpn11 block; 1,900 tested, 29% active; AID 602318, 2012
MMP-2 inh: MMP-2 enzyme inhibition, confirmation, counter-screen for RPN11 inhibitor project, biochemical, fluorescence, single concentration | shares compounds with Rpn11 block | recombinant MMP-2, FRET peptide cleavage fluorescence | inhibition, % at 20 µM | 1,900 tested, 4% active;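 further: human MMP-2 activated beforehand with APMA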
Thrombin FP: bovine thrombin protease inhibition, confirmation, counter-screen for Rpn11 inhibitor project, biochemical, fluorescence polarization, single concentration; inhibition, % at 20 µM; 1,900 tested, 13% active; AID 602333, 2012; shares compounds with Rpn11 block; bovine thrombin cleavage of Ub4-pepOG;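 active means mean inhibition at least 40% at 20 µM, or signal 3 deviations below plate average, so some actives read negative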
STEP inh conf: STEP phosphatase inhibitor hit confirmation, biochemical, fluorescence intensity, single concentration. 520 tested, 32% active. shares compounds with STEP block. recombinant STEP, OMFP fluorogenic substrate. inhibition, % at 20 µM; call rule not given here
Of the large screens only hits and unclear results are named; the others gave an inactive call (follow-up assays come after a bar, where shown). Unless noted, no stated cut-off is given here; in the data, active means inhibition above about 40%; inactive means the rest.

Cc1nc(CN(C)C(=O)c2ccccc2OC2CCN(S(C)(=O)=O)CC2)cs1	none
CCCCCCc1cc2cc(-c3nnc(-c4cc(OC)c(OC)c(OC)c4)o3)c(=O)oc2cc1O	none (no result: STEP block, LMPTP block, Rpn11 block, DNMT1 inh)
O=S(=O)(c1ccc(NC(=S)NN=C2CCCCC2)cc1)N1CCOCC1	none
CCc1ccccc1NC(=O)N1CCCC(CCC(=O)N(C)CCc2ccccn2)C1 (stereo unspecified)	STEP block 117, Rpn11 block 36 | Rpn11 confirm inactive | MMP-2 inh inactive | Thrombin FP inactive | STEP inh conf inactive
COc1ccc([N+](=O)[O-])cc1NC(=S)NC(C)=O	none
OCCNC1=NCCN1	none
O=c1cc(CN2CCN(c3cccc(C(F)(F)F)c3)CC2)nc2sccn12	none (no result: STEP block, LMPTP block, Rpn11 block, DNMT1 inh)
COc1ccc(COc2ccsc2C(=O)Nc2ccc(Cl)c(Cl)c2)cc1	STEP block 55, Rpn11 block 44 | Rpn11 confirm inactive | MMP-2 inh inactive | Thrombin FP inactive | STEP inh conf inactive
Cc1ccc(C(=O)Nc2ccc(C(=O)N/N=C/c3cccnc3)cc2)cc1	STEP block 75, Rpn11 block 57 | Rpn11 confirm 49 | MMP-2 inh inactive | Thrombin FP inactive | STEP inh conf inactive
COC(=O)c1ccc(NC(=O)c2cn(-c3ccccc3)nc2-c2ccncc2)cc1	STEP block 46, Rpn11 block 54 | Rpn11 confirm inactive | MMP-2 inh inactive | Thrombin FP inactive | STEP inh conf inactive
C/C(=N\NC(=O)c1ccc(OC2OCCOC2Oc2ccc(C(=O)N/N=C(\C)c3ccncc3)cc2)cc1)c1ccncc1 (stereo unspecified)	STEP block 45, LMPTP block 66, Rpn11 block active | Rpn11 confirm 192 | MMP-2 inh inactive | Thrombin FP 51 | STEP inh conf inactive
Cc1cccc(NC(=O)c2cc3c(=O)n4ccccc4nc3s2)c1	STEP block 84, Rpn11 block 95 | Rpn11 confirm inactive | MMP-2 inh inactive | Thrombin FP inactive | STEP inh conf inactive
CCOc1ccccc1NC(=O)C(OC(=O)C1CC1)c1ccccc1 (stereo unspecified)	none
Cc1ccc(S(=O)(=O)Nc2cccc3c2O[C@H](CN(C)Cc2ccc(-c4ccccc4)cc2)[C@@H](C)CN([C@H](C)CO)C3=O)cc1	none
O=C(O)C1CCCCC1C(=O)Nc1cc(Cl)ccc1Cl (stereo unspecified)	none (no result: STEP block, LMPTP block, Rpn11 block, DNMT1 inh)
O=C(Nc1ccccc1-c1nc2ccccc2s1)C1=COCCO1	STEP block 58, LMPTP block 51, Rpn11 block 62 | Rpn11 confirm inactive | MMP-2 inh inactive | Thrombin FP inactive | STEP inh conf inactive
COc1ccc(CNC(=O)C(C)OC(=O)C23CC4CC(CC(O)(C4)C2)C3)cc1 (stereo unspecified)	STEP block 97 | STEP inh conf inactive
COc1cc(Cl)cc(/C=N\NC(=O)c2ccc3c(c2)OCO3)c1O	STEP block 52, Rpn11 block 97 (no result: Scp-1 inhibitor) | Rpn11 confirm 134 | MMP-2 inh inactive | Thrombin FP 76 | STEP inh conf 84
Cc1cc(-c2nnc3sc(-c4ccc(Cl)cc4Cl)nn23)n[nH]1	STEP block 86 | STEP inh conf inactive
Cc1ccc(NC(=S)N(CCN(C)C)Cc2cccs2)c(C)c1	STEP block 72 | STEP inh conf 42
COc1ccc(Cc2c(-c3ccc(F)cc3)nc3c(C)cc(Br)cn23)c(C)c1	none (no result: Scp-1 inhibitor)
O=C(NCCNC(=O)c1ccc(F)cc1)c1ccc(F)cc1	none
N#Cc1cnc(SCC(=O)NNC(=O)COc2cccc3ccccc23)nc1N	STEP block 100, Rpn11 block 45 | Rpn11 confirm inactive | MMP-2 inh inactive | Thrombin FP inactive | STEP inh conf inactive
COc1ccccc1NS(=O)(=O)c1cc(NC(=O)c2sccc2C)ccc1N1CCOCC1	none
C=CCN(CC=C)Cc1cc(=O)oc2ccccc12	none (no result: Scp-1 inhibitor)
N#C/C(=C\c1ccc(-c2cccc([N+](=O)[O-])c2)o1)C(=O)Nc1nc(-c2cccs2)cs1	Rpn11 block 59 | Rpn11 confirm inactive | MMP-2 inh inactive | Thrombin FP inactive
Cc1ccc(N(CC(=O)N/N=C/c2cccs2)S(C)(=O)=O)cc1	STEP block 121, Rpn11 block 29 | Rpn11 confirm inactive | MMP-2 inh inactive | Thrombin FP inactive | STEP inh conf inactive
COc1cc([N+](=O)[O-])ccc1NC(=S)Nc1cc(C(=O)OC(C)C)cc(C(=O)OC(C)C)c1	none
CNc1ccc(-c2cccc(C(=O)N3CCOCC3)c2)cn1	none (no result: Scp-1 inhibitor)
CCCn1c(NC(=O)C2COc3ccccc3O2)nc2ccccc21 (stereo unspecified)	Rpn11 block 104 | Rpn11 confirm inactive | MMP-2 inh inactive | Thrombin FP inactive
S=C1NC[C@H](Cc2ccccc2)N1CC1CCN(CCCC2CCCC2)CC1	STEP block 43 | STEP inh conf inactive
COc1ccc2[nH]cc(CCNC(=O)c3ccccc3Cl)c2c1	STEP block 46, Rpn11 block 59 | Rpn11 confirm inactive | MMP-2 inh inactive | Thrombin FP inactive | STEP inh conf inactive
Cc1cccc(N2CC(C(=O)NCc3ccco3)CC2=O)c1C (stereo unspecified)	none
Cc1ccc(S(=O)(=O)Nc2cc(C)cn(Cc3ccccc3)c2=O)cc1	none
CCCCNC(=O)c1cccc(C(=O)NCCCC)c1	STEP block 96 | STEP inh conf inactive
Cc1ccc(Cn2nc(C)c(NC(=O)CSc3nc4c(c(C(F)(F)F)n3)CCc3ccccc3-4)c2C)cc1	none
